# Columns and labels:
# [1] = biological target: Dual specificity protein kinase CLK3 (Homo sapiens) (UniProt P49761); assay: Inhibition of wild-type human full length CLK3 (M1 to R490 residues) expressed in Escherichia coli BL21 assessed as residual activity at 1000 nM after 30 mins by Kinomescan method relative to control
# Procedure, shortened: (§1)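 Single-point screen at a fixed 1 µM, run within a 456-kinase DiscoveRx KINOMEscan panel. Each kinase's read-out is Percent Control, i.e. signal relative to a control without compound. Hits were scored by a Percent Control < 35 cut-off, and an S(35) selectivity score was calculated across the non-mutant kinases.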
# [2] = biological target: Microtubule-associated serine/threonine-protein kinase 1 (Homo sapiens) (UniProt Q9Y2H9); assay: Inhibition of wild-type human partial length MAST1 (S346 to V730 residues) expressed in HEK293 cells assessed as residual activity at 1000 nM after 30 mins by Kinomescan method relative to control; type: cell-based
# [3] = biological target: Casein kinase II subunit alpha' (Homo sapiens) (UniProt P19784); assay: Inhibition of wild-type human full length CSNK2A2 (M1 to R350 residues) expressed in HEK293 cells assessed as residual activity at 1000 nM after 30 mins by Kinomescan method relative to control; type: cell-based; procedure, shortened: as §1
# [4] = biological target: Serine/threonine-protein kinase pim-1 (Homo sapiens) (UniProt P11309); assay: Inhibition of wild-type human partial length PIM1 (A15 to K313 residues) expressed in Escherichia coli BL21 assessed as residual activity at 1000 nM after 30 mins by Kinomescan method relative to control
# [5] = system: Epidermal growth factor receptor (Homo sapiens), P00533 [UNDEFINED MUTATION]; assay: Inhibition of human partial length EGFR L747-S752del/P753S mutant expressed in Escherichia coli BL21 assessed as residual activity at 1000 nM after 30 mins by Kinomescan method relative to control
# Procedure, shortened: (§2)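 KINOMEscan binding panel of 456 kinases, with the test compound at a single concentration of 1 µM. Read-out is Percent Control.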
# [6] = biological target: Cyclin-dependent kinase-like 3 (Homo sapiens) (UniProt Q8IVW4); assay: Inhibition of wild-type human partial length CDKL3 (M1 to D327 residues) expressed in Escherichia coli BL21 assessed as residual activity at 1000 nM after 30 mins by Kinomescan method relative to control
# [7] = biological target: Serine/threonine-protein kinase Chk2 (Homo sapiens) (UniProt O96017); assay: Inhibition of wild-type human partial length CHEK2 (S253 to E574 residues) expressed in Escherichia coli BL21 assessed as residual activity at 1000 nM after 30 mins by Kinomescan method relative to control
# [8] = biological target: Mitogen-activated protein kinase kinase kinase 10 (Homo sapiens) (UniProt Q02779); assay: Inhibition of wild-type human partial length MLK2 (V52 to W380 residues) expressed in Escherichia coli BL21 assessed as residual activity at 1000 nM after 30 mins by Kinomescan method relative to control
# [9] = biological target: Serine/threonine-protein kinase DCLK1 (Homo sapiens) (UniProt O15075); assay: Inhibition of wild-type human partial length DCAMKL1 (L270 to A662 residues) expressed in HEK293 cells assessed as residual activity at 1000 nM after 30 mins by Kinomescan method relative to control; type: cell-based
# [10] = biological target: Cyclin-dependent kinase 17 (Homo sapiens) (UniProt Q00537); assay: Inhibition of wild-type human full length PCTK2 (M1 to F523 residues) expressed in Escherichia coli BL21 assessed as residual activity at 1000 nM after 30 mins by Kinomescan method relative to control
# Procedure, shortened: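 Single-concentration screen at 1 µM across a 456-kinase KINOMEscan panel. The read-out is Percent Control for each kinase.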
# [11] = biological target: Ephrin type-B receptor 3 (Homo sapiens) (UniProt P54753); assay: Inhibition of wild-type human partial length EPHB3 (Q599 to T928 residues) expressed in Escherichia coli BL21 assessed as residual activity at 1000 nM after 30 mins by Kinomescan method relative to control
# [12] = biological target: Receptor-type tyrosine-protein kinase FLT3 (Homo sapiens) (UniProt P36888); assay: Inhibition of wild-type human partial length autoinhibited FLT3 (H564 to Y969 residues) expressed in HEK293 cells assessed as residual activity at 1000 nM after 30 mins by Kinomescan method relative to control; type: cell-based
# [13] = biological target: Phosphorylase b kinase gamma catalytic chain, liver/testis isoform (Homo sapiens) (UniProt P15735); assay: Inhibition of wild-type human partial length PHKG2 (M1 to W300 residues) expressed in Escherichia coli BL21 assessed as residual activity at 1000 nM after 30 mins by Kinomescan method relative to control
# [14] = biological target: Hormonally up-regulated neu tumor-associated kinase (Homo sapiens) (UniProt P57058); assay: Inhibition of wild-type human partial length HUNK (A31 to K354 residues) expressed in Escherichia coli BL21 assessed as residual activity at 1000 nM after 30 mins by Kinomescan method relative to control
# [15] = biological target: Insulin-like growth factor 1 receptor (Homo sapiens) (UniProt P08069); assay: Inhibition of wild-type human partial length IGF1R (L972 to D1294 residues) expressed in Escherichia coli BL21 assessed as residual activity at 1000 nM after 30 mins by Kinomescan method relative to control
# [16] = system: Mast/stem cell growth factor receptor Kit (Homo sapiens), P10721 [D816V]; assay: Inhibition of human partial length KIT D816V mutant (I571 to D952 residues) expressed in Escherichia coli BL21 assessed as residual activity at 1000 nM after 30 mins by Kinomescan method relative to control; procedure, shortened: as §2
# [17] = system: Mast/stem cell growth factor receptor Kit (Homo sapiens), P10721 [V559D,V654A]; assay: Inhibition of human partial length KIT V559D/V654A double mutant (Y545 to D952 residues) expressed in Escherichia coli BL21 assessed as residual activity at 1000 nM after 30 mins by Kinomescan method relative to control; procedure, shortened: as §2
# [18] = biological target: Serine/threonine-protein kinase Nek5 (Homo sapiens) (UniProt Q6P3R8); assay: Inhibition of wild-type human partial length NEK5 (M1 to M279 residues) expressed in Escherichia coli BL21 assessed as residual activity at 1000 nM after 30 mins by Kinomescan method relative to control
# [19] = biological target: Calcium/calmodulin-dependent protein kinase type II subunit beta (Homo sapiens) (UniProt Q13554); assay: Inhibition of wild-type human partial length CAMK2B (M1 to Q380 residues) expressed in Escherichia coli BL21 assessed as residual activity at 1000 nM after 30 mins by Kinomescan method relative to control
# [20] = biological target: Cyclin-dependent kinase 9 (Homo sapiens) (UniProt P50750); assay: Inhibition of wild-type human full length CDK9 (M1 to F372 residues) expressed in Escherichia coli BL21 assessed as residual activity at 1000 nM after 30 mins by Kinomescan method relative to control; procedure, shortened: as §1
# [21] = biological target: BMP-2-inducible protein kinase (Homo sapiens) (UniProt Q9NSY1); assay: Inhibition of wild-type human partial length BIKE (S34 to N329 residues) expressed in Escherichia coli BL21 assessed as residual activity at 1000 nM after 30 mins by Kinomescan method relative to control
smiles,measurement,setting,value
COc1cc(OC)c(Cl)c(N2Cc3cnc(Nc4ccc(F)cc4)nc3N(C3CCN(C(=O)/C=C/CN(C)C)CC3)C2=O)c1Cl,Activity,[1],100%
same,Activity,[2],90%
same,Activity,[3],100%
same,Activity,[4],97%
same,Activity,[5],100%
same,Activity,[6],89%
same,Activity,[7],100%
same,Activity,[8],94%
same,Activity,[9],95%
same,Activity,[10],90%
same,Activity,[11],100%
same,Activity,[12],100%
same,Activity,[13],98%
same,Activity,[14],100%
same,Activity,[15],83%
same,Activity,[16],41%
same,Activity,[17],99%
same,Activity,[18],14%
same,Activity,[19],100%
same,Activity,[20],97%
same,Activity,[21],100%

# Source: ChEMBL document CHEMBL4043093, “2-Oxo-3, 4-dihydropyrimido[4, 5-d]pyrimidinyl derivatives as new irreversible pan fibroblast growth factor receptor (FGFR) inhibitors” (Eur J Med Chem, 2017)
